Source: ChEMBL document CHEMBL2157922, “Synthesis and antifungal activity of diverse C-2 pyridinyl and pyridinylvinyl substituted quinolines” (2012)
Converted amounts (≈) assume the structure as drawn.

Columns and labels:
Candida albicans [1] = assay: Antifungal activity against Candida albicans CCC 129 after 48 hrs by broth microdilution technique; format: functional; conditions: CCC 129, 48 h
Nannizzia gypsea = assay: Antifungal activity against Microsporum gypseum CCC 115 after 48 hrs by broth microdilution technique; format: functional; conditions: CCC 115, 48 h
Method in brief: (§1)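 Moulds and dermatophytes were run by CLSI broth microdilution in MOPS-buffered RPMI-1640 at pH 7.0. Aspergillus was incubated at 30 °C and dermatophytes at 28–30 °C, in a moist, dark chamber. MIC100, the lowest concentration with no visible growth, was read visually at a time set by growth of the control fungus.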

Cryptococcus neoformans [2] = assay: Antifungal activity against Cryptococcus neoformans IM 983040 after 48 hrs by broth microdilution technique; format: functional; conditions: IM 983040, 48 h
Method in brief: (§2)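 C. neoformans was tested by 96-well RPMI-1640 microdilution, with DMSO-matched growth and sterility control wells. Plates were incubated 48 h at 30 °C in a moist, dark chamber and read at OD405. % inhibition = 100 − (CTW − SCW)/(GCW − SCW), in duplicate. For the clinical isolates, MIC80 and MIC50 are the lowest concentrations giving 80% and 50% inhibition.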

Aspergillus fumigatus = assay: Antifungal activity against Aspergillus fumigatus ATCC 26934 after 48 hrs by broth microdilution technique; format: functional; conditions: ATCC 26934, 48 h; method in brief: as §1
Candida albicans [3] = assay: Antifungal activity against Candida albicans CCC 125 after 48 hrs by broth microdilution technique; format: functional; conditions: CCC 125, 48 h
Trichophyton rubrum = assay: Antifungal activity against Trichophyton rubrum CCC 113 after 48 hrs by broth microdilution technique; format: functional; conditions: CCC 113, 48 h
Pichia kudriavzevii = assay: Antifungal activity against Candida krusei CCC 117 after 48 hrs by broth microdilution technique; format: functional; conditions: CCC 117, 48 h
Nakaseomyces glabratus = assay: Antifungal activity against Candida glabrata CCC 115 after 48 hrs by broth microdilution technique; format: functional; conditions: CCC 115, 48 h
Cryptococcus neoformans [4] = assay: Antifungal activity against Cryptococcus neoformans ATCC 32264 after 48 hrs by broth microdilution technique; format: functional; conditions: ATCC 32264, 48 h
Method in brief: (§3)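 Yeasts were tested by CLSI broth microdilution in RPMI-1640 buffered to pH 7.0 with MOPS, with compound from 250 down to 0.98 in DMSO stocks. Trays were held at 30 °C in a moist, dark chamber. MIC100, the lowest concentration giving total visual inhibition against the growth control, was read by eye at 48 h.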

Cryptococcus neoformans [5] = assay: Antifungal activity against Cryptococcus neoformans IM 972751 after 48 hrs by broth microdilution technique; format: functional; conditions: IM 972751, 48 h; method in brief: as §2
Candida tropicalis = assay: Antifungal activity against Candida tropicalis CCC 131 after 48 hrs by broth microdilution technique; format: functional; conditions: CCC 131, 48 h
[6] = test system: Trichophyton mentagrophytes; assay: Antifungal activity against Trichophyton mentagrophytes ATCC 9972 after 48 hrs by broth microdilution technique; format: functional; conditions: ATCC 9972, 48 h; method in brief: as §1
Cryptococcus neoformans [7] = assay: Antifungal activity against Cryptococcus neoformans IM 00319 after 48 hrs by broth microdilution technique; format: functional; conditions: IM 00319, 48 h; method in brief: as §2
Aspergillus flavus = assay: Antifungal activity against Aspergillus flavus ATCC 9170 after 48 hrs by broth microdilution technique; format: functional; conditions: ATCC 9170, 48 h; method in brief: as §1
Candida albicans [8] = assay: Antifungal activity against Candida albicans CCC 130 after 24 hrs by broth microdilution technique; conditions: CCC 130, 24 h
Cryptococcus neoformans [9] = assay: Antifungal activity against Cryptococcus neoformans IM 972724 after 48 hrs by broth microdilution technique; format: functional; conditions: IM 972724, 48 h; method in brief: as §2
Candida parapsilosis = assay: Antifungal activity against Candida parapsilosis CCC 124 after 48 hrs by broth microdilution technique; format: functional; conditions: Lodderomyces parapsilosis, CCC 124, 48 h
Candida albicans [10] = assay: Antifungal activity against Candida albicans CCC 128 after 48 hrs by broth microdilution technique; format: functional; conditions: CCC 128, 48 h
Cryptococcus neoformans [11] = assay: Antifungal activity against Cryptococcus neoformans IM 983036 after 48 hrs by broth microdilution technique; format: functional; conditions: IM 983036, 48 h; method in brief: as §2
Candida albicans [12] = assay: Antifungal activity against Candida albicans CCC 127 after 48 hrs by broth microdilution technique; format: functional; conditions: CCC 127, 48 h
Cryptococcus neoformans [13] = assay: Antifungal activity against Cryptococcus neoformans ATCC 32264 at 31.2 ug/ml after 48 hrs; format: functional; conditions: ATCC 32264, 48 h; method in brief: as §2
Cryptococcus neoformans [14] = assay: Antifungal activity against Cryptococcus neoformans IM 042074 after 48 hrs by broth microdilution technique; format: functional; conditions: IM 042074, 48 h; method in brief: as §2
Aspergillus niger = assay: Antifungal activity against Aspergillus niger ATCC 9029 after 48 hrs by broth microdilution technique; format: functional; conditions: ATCC 9029, 48 h; method in brief: as §1
Candida albicans [15] = assay: Antifungal activity against Candida albicans ATCC 10231 after 48 hrs by broth microdilution technique; format: functional; conditions: ATCC 10231, 48 h; method in brief: as §3
Candida albicans [16] = assay: Antifungal activity against Candida albicans CCC 130 after 48 hrs by broth microdilution technique; format: functional; conditions: CCC 130, 48 h
Saccharomyces cerevisiae = assay: Antifungal activity against Saccharomyces cerevisiae ATCC 9763 after 48 hrs by broth microdilution technique; format: functional; conditions: ATCC 9763, 48 h; method in brief: as §3
Candida albicans [17] = assay: Antifungal activity against Candida albicans CCC 126 after 48 hrs by broth microdilution technique; format: functional; conditions: CCC 126, 48 h

Cc1ccc2nc(-c3ccncc3)ccc2c1 gave an MIC50 (Candida albicans [1]) of 62.5 µg/mL (≈ 284 µM), an MIC80 (Candida albicans [1]) of 125 µg/mL (≈ 567 µM) and an MFC (Nannizzia gypsea) of 62 µg/mL (≈ 281 µM). For the same compound, the MIC (Nannizzia gypsea) was 62 µg/mL (≈ 281 µM), the MIC50 (Cryptococcus neoformans [2]) was 7.8 µg/mL (≈ 35.4 µM) and the MIC80 (Cryptococcus neoformans [2]) was 31.2 µg/mL (≈ 142 µM). It also gave an MFC (Aspergillus fumigatus) of 125 µg/mL (≈ 567 µM), an MIC (Aspergillus fumigatus) of 62 µg/mL (≈ 281 µM) and an MIC50 (Candida albicans [3]) of 31.2 µg/mL (≈ 142 µM). For the same compound, the MIC80 (Candida albicans [3]) was 125 µg/mL (≈ 567 µM), the MFC (Trichophyton rubrum) was 62 µg/mL (≈ 281 µM) and the MIC (Trichophyton rubrum) was 62 µg/mL (≈ 281 µM). It also gave an MIC50 (Pichia kudriavzevii) of 31.2 µg/mL (≈ 142 µM), an MIC80 (Pichia kudriavzevii) of 62.5 µg/mL (≈ 284 µM) and an MIC50 (Nakaseomyces glabratus) of 7.8 µg/mL (≈ 35.4 µM). The MIC80 (Nakaseomyces glabratus) was 15.6 µg/mL (≈ 70.8 µM), the MFC (Cryptococcus neoformans [4]) was 125 µg/mL (≈ 567 µM) and the MIC (Cryptococcus neoformans [4]) was 62 µg/mL (≈ 281 µM). The MIC50 (Cryptococcus neoformans [4]) was 7.8 µg/mL (≈ 35.4 µM), the MIC80 (Cryptococcus neoformans [4]) was 31.2 µg/mL (≈ 142 µM) and the MIC50 (Cryptococcus neoformans [5]) was 7.8 µg/mL (≈ 35.4 µM). The MIC80 (Cryptococcus neoformans [5]) was 31.2 µg/mL (≈ 142 µM), the MIC50 (Candida tropicalis) was 15.6 µg/mL (≈ 70.8 µM) and the MIC80 (Candida tropicalis) was 125 µg/mL (≈ 567 µM). It also gave an MFC [6] of 62 µg/mL (≈ 281 µM), an MIC [6] of 62 µg/mL (≈ 281 µM) and an MIC50 (Cryptococcus neoformans [7]) of 15.6 µg/mL (≈ 70.8 µM). It also gave an MIC80 (Cryptococcus neoformans [7]) of 31.2 µg/mL (≈ 142 µM), an MFC (Aspergillus flavus) of 125 µg/mL (≈ 567 µM) and an MIC (Aspergillus flavus) of 62 µg/mL (≈ 281 µM). For the same compound, the MIC50 (Candida albicans [8]) was 62.5 µg/mL (≈ 284 µM), the MIC50 (Cryptococcus neoformans [9]) was 15.6 µg/mL (≈ 70.8 µM) and the MIC80 (Cryptococcus neoformans [9]) was 31.2 µg/mL (≈ 142 µM). The MIC50 (Candida parapsilosis) was 7.8 µg/mL (≈ 35.4 µM), the MIC80 (Candida parapsilosis) was 31.2 µg/mL (≈ 142 µM) and the MIC50 (Candida albicans [10]) was 31.2 µg/mL (≈ 142 µM). For the same compound, the MIC80 (Candida albicans [10]) was 125 µg/mL (≈ 567 µM), the MIC50 (Cryptococcus neoformans [11]) was 31.2 µg/mL (≈ 142 µM) and the MIC80 (Cryptococcus neoformans [11]) was 62.5 µg/mL (≈ 284 µM). It also gave an MIC50 (Candida albicans [12]) of 31.2 µg/mL (≈ 142 µM), an MIC80 (Candida albicans [12]) of 125 µg/mL (≈ 567 µM) and an inhibition at 31.2 µg/mL (Cryptococcus neoformans [13]) of 80%. For the same compound, the MIC50 (Cryptococcus neoformans [14]) was 15.6 µg/mL (≈ 70.8 µM), the MIC80 (Cryptococcus neoformans [14]) was 31.2 µg/mL (≈ 142 µM) and the MFC (Aspergillus niger) was 250 µg/mL (≈ 1130 µM). It also gave an MIC (Aspergillus niger) of 125 µg/mL (≈ 567 µM), an MFC (Candida albicans [15]) of 250 µg/mL (≈ 1130 µM) and an MIC (Candida albicans [15]) of 125 µg/mL (≈ 567 µM). For the same compound, the MIC50 (Candida albicans [15]) was 15.6 µg/mL (≈ 70.8 µM), the MIC80 (Candida albicans [15]) was 31.2 µg/mL (≈ 142 µM) and the MIC80 (Candida albicans [16]) was 125 µg/mL (≈ 567 µM). For the same compound, the MFC (Saccharomyces cerevisiae) was 125 µg/mL (≈ 567 µM), the MIC (Saccharomyces cerevisiae) was 62 µg/mL (≈ 281 µM) and the MIC50 (Candida albicans [17]) was 31.2 µg/mL (≈ 142 µM). The MIC80 (Candida albicans [17]) was 62.5 µg/mL (≈ 284 µM).
